ChEMBL document CHEMBL4689842, “EUbOPEN Chemogenomics Library wave 1” (2021)

System: Fibroblast
Assay: Multiplex assay against human fibroblast
Type: toxicity, cell-based
Method in brief: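 Live cells were stained at seeding with Hoechst33342, BioTracker Green Microtubule Cytoskeleton Dye, MitoTracker Red and Annexin V Alexa Fluor 680. Following compound addition, they were imaged on a CQ1 microscope at 37°C and 5% CO2 and gated by CellPathfinder machine learning into Hoechst high-intensity objects or normal cells, with normal cells split into healthy, pyknosed or fragmented nuclei and pyknosed cells into mitotic or apoptotic. Tubulin, mitochondrial-mass and membrane-permeability phenotypes are per cents of healthy-nucleus cells.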

[1] = 12 h, 1 µM, compound concentration 1 uM, replicate 1
[2] = 12 h, 1 µM, compound concentration 1 uM, replicate 2
[3] = 12 h, 10 µM, compound concentration 10 uM, replicate 1
[4] = 12 h, 10 µM, compound concentration 10 uM, replicate 2
[5] = 24 h, 1 µM, compound concentration 1 uM, replicate 1
[6] = 24 h, 1 µM, compound concentration 1 uM, replicate 2
[7] = 24 h, 10 µM, compound concentration 10 uM, replicate 1
[8] = 24 h, 10 µM, compound concentration 10 uM, replicate 2

CCN(CC)CCCCNc1ncc2cc(-c3cc(OC)cc(OC)c3)c(NC(=O)NC(C)(C)C)nc2n1 [PD-173074]
Population Apoptotic (%) [1]: 61%
Population Fragmented Nuclei (%) [1]: 20%
Population Hoechst High Intensity Objects (%) [1]: 70%
Population Membrane Permeable-Phenotype (%) [1]: 2%
Population Mitotic Cells (%) [1]: 38%
Population Normal (%) [1]: 29%
Population Pyknosed Nuclei (%) [1]: 63%
Population Tubulin-Different-Phenotype (%) [1]: 8%
Total Cell Count [1]: 749
Population Apoptotic (%) [2]: 67%
Population Fragmented Nuclei (%) [2]: 46%
Population Healthy Nuclei (%) [2]: 15%
Population Hoechst High Intensity Objects (%) [2]: 72%
Population Membrane Permeable-Phenotype (%) [2]: 13%
Population Mitochondria Different-Phenotype (%) [2]: 0%
Population Mitotic Cells (%) [2]: 32%
Population Normal (%) [2]: 27%
Population Pyknosed Nuclei (%) [2]: 38%
Population Tubulin-Different-Phenotype (%) [2]: 0%
Total Cell Count [2]: 352
Population Apoptotic (%) [3]: 60%
Population Fragmented Nuclei (%) [3]: 44%
Population Healthy Nuclei (%) [3]: 34%
Population Hoechst High Intensity Objects (%) [3]: 57%
Population Membrane Permeable-Phenotype (%) [3]: 0%
Population Mitotic Cells (%) [3]: 39%
Population Normal (%) [3]: 42%
Population Pyknosed Nuclei (%) [3]: 20%
Population Tubulin-Different-Phenotype (%) [3]: 6%
Total Cell Count [3]: 786
Population Apoptotic (%) [4]: 66%
Population Fragmented Nuclei (%) [4]: 54%
Population Healthy Nuclei (%) [4]: 32%
Population Hoechst High Intensity Objects (%) [4]: 61%
Population Membrane Permeable-Phenotype (%) [4]: 16%
Population Mitochondria Different-Phenotype (%) [4]: 4%
Population Mitotic Cells (%) [4]: 33%
Population Normal (%) [4]: 38%
Population Pyknosed Nuclei (%) [4]: 12%
Population Tubulin-Different-Phenotype (%) [4]: 8%
Total Cell Count [4]: 189
Population Apoptotic (%) [5]: 59%
Population Fragmented Nuclei (%) [5]: 32%
Population Healthy Nuclei (%) [5]: 13%
Population Hoechst High Intensity Objects (%) [5]: 74%
Population Membrane Permeable-Phenotype (%) [5]: 0%
Population Mitotic Cells (%) [5]: 40%
Population Normal (%) [5]: 25%
Population Pyknosed Nuclei (%) [5]: 53%
Population Tubulin-Different-Phenotype (%) [5]: 9%
Total Cell Count [5]: 594
Population Apoptotic (%) [6]: 62%
Population Fragmented Nuclei (%) [6]: 44%
Population Healthy Nuclei (%) [6]: 12%
Population Hoechst High Intensity Objects (%) [6]: 72%
Population Membrane Permeable-Phenotype (%) [6]: 16%
Population Mitochondria Different-Phenotype (%) [6]: 0%
Population Mitotic Cells (%) [6]: 37%
Population Normal (%) [6]: 27%
Population Pyknosed Nuclei (%) [6]: 43%
Population Tubulin-Different-Phenotype (%) [6]: 0%
Total Cell Count [6]: 339
Population Apoptotic (%) [7]: 51%
Population Fragmented Nuclei (%) [7]: 42%
Population Healthy Nuclei (%) [7]: 39%
Population Membrane Permeable-Phenotype (%) [7]: 2%
Population Mitochondria Different-Phenotype (%) [7]: 0%
Population Mitotic Cells (%) [7]: 48%
Population Pyknosed Nuclei (%) [7]: 18%
Population Tubulin-Different-Phenotype (%) [7]: 5%
Total Cell Count [7]: 734
Population Apoptotic (%) [8]: 60%
Population Fragmented Nuclei (%) [8]: 58%
Population Healthy Nuclei (%) [8]: 28%
Population Hoechst High Intensity Objects (%) [8]: 58%
Population Membrane Permeable-Phenotype (%) [8]: 28%
Population Mitochondria Different-Phenotype (%) [8]: 14%
Population Mitotic Cells (%) [8]: 40%
Population Normal (%) [8]: 41%
Population Pyknosed Nuclei (%) [8]: 13%
Population Tubulin-Different-Phenotype (%) [8]: 19%
Total Cell Count [8]: 177
